Results published in ChEMBL document CHEMBL4028868, “Click-Chemistry-Mediated Synthesis of Selective Melanocortin Receptor 4 Agonists” (J Med Chem, 2017).

Columns and labels:
Melanocortin receptor 5 [1] = target: T1, Melanocortin receptor 5 (Homo sapiens, UniProt P33032); experiment: Agonist activity at EYFP-fused human MC5R expressed in HEK293 cells after 16 to 20 hrs by CRE-driven reporter assay relative to alpha-MSH; assay type: functional, cell-based
Outline: (§1)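 HEK293 monoclonal lines carrying a single receptor/9×CRE-d2EYFP construct, selected with puromycin and FACS-sorted, kept in low-fluorescence DMEM. EYFP imaged with bright-field images, normalized to cell coverage, corrected for unstimulated cells and scaled to α-MSH maximum. Four-parameter fit constrained to minimum 0, at least three independent experiments.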

Melanocortin receptor 4 [2] = target: T2, Melanocortin receptor 4 (Homo sapiens, UniProt P32245); experiment: Agonist activity at EYFP-fused human MC4R expressed in HEK293 cells after 16 to 20 hrs by CRE-driven reporter assay; assay type: functional, cell-based
Homo sapiens = species: Homo sapiens; experiment: Selectivity ratio of EC50 for EYFP-fused human MC3R expressed in HEK293 cells to EC50 for EYFP-fused human MC4R expressed in HEK293 cells; assay type: cell-based
Melanocortin receptor 4 [3] = target: T2, Melanocortin receptor 4; experiment: Agonist activity at EYFP-fused human MC4R expressed in HEK293 cells assessed as increase in cAMP accumulation after 30 mins by luminescent enzymatic complementation based assay; assay type: functional, cell-based
Melanocortin receptor 3 [4] = target: T3, Melanocortin receptor 3 (Homo sapiens, UniProt P41968); experiment: Agonist activity at EYFP-fused human MC3R expressed in HEK293 cells after 16 to 20 hrs by CRE-driven reporter assay relative to alpha-MSH; assay type: functional, cell-based; outline: as §1
Melanocortin receptor 5 [5] = target: T1, Melanocortin receptor 5; experiment: Agonist activity at EYFP-fused human MC5R expressed in HEK293 cells after 16 to 20 hrs by CRE-driven reporter assay; assay type: functional, cell-based; outline: as §1
Melanocortin receptor 3 [6] = target: T3, Melanocortin receptor 3; experiment: Agonist activity at EYFP-fused human MC3R expressed in HEK293 cells after 16 to 20 hrs by CRE-driven reporter assay; assay type: functional, cell-based; outline: as §1
Melanocortin receptor 4 [7] = target: T2, Melanocortin receptor 4; experiment: Agonist activity at EYFP-fused human MC4R expressed in HEK293 cells assessed as increase in cAMP accumulation at 3000 nM after 30 mins by luminescent enzymatic complementation based assay relative to alpha-MSH; assay type: functional, cell-based
Outline: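 MC4R-expressing HEK293 cells seeded at 50,000/well and switched after 24 h to HBSS with 500 μM IBMX. Ligand was added as 11-point series in triplicate for 30 min. Cells were lysed and incubated with enzyme fragments and substrate at room temperature in the dark for at least 4 h. Luminescence from enzyme complementation was background-corrected and normalized to the α-MSH maximum, with at least three independent experiments.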

Melanocortin receptor 4 [8] = target: T2, Melanocortin receptor 4; experiment: Agonist activity at EYFP-fused human MC4R expressed in HEK293 cells at 3000 nM after 16 to 20 hrs by CRE-driven reporter assay relative to alpha-MSH; assay type: functional, cell-based
Outline: as §1, with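 “DMEM. Seeded at 50,000 cells/well and treated after 24 h for 16–20 h with 11-point 3-fold dilutions (3.3 μM to […]) in triplicate, vehicle 0.5% v/v DMSO.” for “DMEM.”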

Melanocortin receptor 5 [9] = target: T1, Melanocortin receptor 5; experiment: Agonist activity at EYFP-fused human MC5R expressed in HEK293 cells at 3000 nM after 16 to 20 hrs by CRE-driven reporter assay relative to alpha-MSH; assay type: functional, cell-based
Outline: as §1, with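 “DMEM. Seeded at 50,000 cells/well and treated after 24 h for 16–20 h with 11-point 3-fold dilutions (3.3 μM to […]) in triplicate, vehicle 0.5% v/v DMSO.” for “DMEM.”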

Melanocortin receptor 3 [10] = target: T3, Melanocortin receptor 3; experiment: Agonist activity at EYFP-fused human MC3R expressed in HEK293 cells at 3000 nM after 16 to 20 hrs by CRE-driven reporter assay relative to alpha-MSH; assay type: functional, cell-based
Outline: as §1, with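 “DMEM. Seeded at 50,000 cells/well and treated after 24 h for 16–20 h with 11-point 3-fold dilutions (3.3 μM to […]) in triplicate, vehicle 0.5% v/v DMSO.” for “DMEM.”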

T1 sequence (P33032 whole entry, the tested form may be a part): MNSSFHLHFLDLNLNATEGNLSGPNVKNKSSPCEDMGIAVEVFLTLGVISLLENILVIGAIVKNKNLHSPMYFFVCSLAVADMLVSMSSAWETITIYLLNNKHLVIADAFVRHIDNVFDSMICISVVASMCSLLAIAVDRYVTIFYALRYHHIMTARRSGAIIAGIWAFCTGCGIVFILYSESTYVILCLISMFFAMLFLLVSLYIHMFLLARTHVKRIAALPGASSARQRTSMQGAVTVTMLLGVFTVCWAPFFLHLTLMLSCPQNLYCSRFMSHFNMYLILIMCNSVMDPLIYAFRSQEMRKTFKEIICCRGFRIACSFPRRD
T2 sequence (P32245 whole entry, the tested form may be a part): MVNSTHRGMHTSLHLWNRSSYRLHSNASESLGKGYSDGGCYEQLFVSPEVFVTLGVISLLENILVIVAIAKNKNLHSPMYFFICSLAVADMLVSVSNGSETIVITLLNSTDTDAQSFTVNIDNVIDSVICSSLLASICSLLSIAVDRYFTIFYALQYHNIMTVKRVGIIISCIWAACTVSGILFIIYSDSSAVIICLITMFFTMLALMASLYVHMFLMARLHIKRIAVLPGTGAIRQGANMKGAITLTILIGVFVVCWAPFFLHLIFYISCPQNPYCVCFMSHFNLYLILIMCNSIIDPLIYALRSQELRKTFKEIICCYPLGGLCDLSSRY
T3 sequence (P41968 whole entry, the tested form may be a part): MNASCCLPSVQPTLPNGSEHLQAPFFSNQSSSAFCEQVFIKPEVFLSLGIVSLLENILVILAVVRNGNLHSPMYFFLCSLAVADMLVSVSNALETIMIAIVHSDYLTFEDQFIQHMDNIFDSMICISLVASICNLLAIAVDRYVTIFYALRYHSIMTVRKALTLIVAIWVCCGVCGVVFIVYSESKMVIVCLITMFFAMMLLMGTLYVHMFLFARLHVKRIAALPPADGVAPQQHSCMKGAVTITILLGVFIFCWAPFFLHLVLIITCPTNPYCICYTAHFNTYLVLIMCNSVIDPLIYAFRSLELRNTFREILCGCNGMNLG

Emax (Melanocortin receptor 5 [1])	EC50 (Melanocortin receptor 4 [2])	EC50 (Melanocortin receptor 4 [3])	Emax (Melanocortin receptor 3 [4])	EC50 (Melanocortin receptor 5 [5])	EC50 (Melanocortin receptor 3 [6])	Emax (Melanocortin receptor 4 [7])	Emax (Melanocortin receptor 4 [8])	Emax (Melanocortin receptor 5 [9])	Emax (Melanocortin receptor 3 [10])	SMILES	Ratio EC50 (Homo sapiens)
123%	1.4 nM	2 nM	111%	137 nM	19.4 nM					CSCC[C@H](NC(=O)[C@@H]1Cc2cn(nn2)C[C@H](NC(=O)[C@H](C)N)C(=O)N[C@@H](Cc2cnc[nH]2)C(=O)N[C@H](Cc2ccccc2)C(=O)N[C@@H](CCCNC(=N)N)C(=O)N[C@@H](Cc2c[nH]c3ccccc23)C(=O)N1)C(=O)O	
	258 nM	684 nM		> 3000 nM	> 3000 nM			5%	10%	CSCC[C@H](NC(=O)[C@@H]1Cc2cn(nn2)C[C@H](NC(=O)[C@@H](N)CCCCN)C(=O)N[C@@H](Cc2cnc[nH]2)C(=O)N[C@H](Cc2ccccc2)C(=O)N[C@@H](C)C(=O)N[C@@H](Cc2c[nH]c3ccccc23)C(=O)N1)C(=O)O	
126%	2.3 nM	17.9 nM	107%	635 nM	162 nM					C[C@H](NC(=O)[C@@H]1Cc2cn(nn2)C[C@H](NC(=O)[C@@H](N)CCCCN)C(=O)N[C@@H](Cc2cnc[nH]2)C(=O)N[C@H](Cc2ccccc2)C(=O)N[C@@H](CCCNC(=N)N)C(=O)N[C@@H](Cc2c[nH]c3ccccc23)C(=O)N1)C(=O)O	
	318 nM	730 nM		> 3000 nM	> 3000 nM			9%	12%	CSCC[C@H](NC(=O)[C@@H]1Cc2cn(nn2)C[C@H](NC(=O)[C@@H](N)CCCCN)C(=O)N[C@@H](Cc2cnc[nH]2)C(=O)N[C@H](Cc2ccccc2)C(=O)N[C@@H](CCCN)C(=O)N[C@@H](Cc2c[nH]c3ccccc23)C(=O)N1)C(=O)O	
	12.7 nM	124 nM		> 3000 nM	> 3000 nM			13%	40%	CSCC[C@H](NC(=O)[C@@H]1Cc2cn(nn2)C[C@H](NC(=O)[C@@H](N)CCCCN)C(=O)N[C@@H](Cc2cnc[nH]2)C(=O)N[C@H](Cc2ccccc2)C(=O)N[C@@H](CCCCN)C(=O)N[C@@H](Cc2c[nH]c3ccccc23)C(=O)N1)C(=O)O	
	> 3000 nM	> 3000 nM		> 3000 nM	> 3000 nM	28%	48%	0%	0%	CSCC[C@H](NC(=O)[C@@H]1Cc2cn(nn2)C[C@H](NC(=O)[C@@H](N)CCCCN)C(=O)N[C@@H](Cc2c[nH]c3ccccc23)C(=O)N[C@H](Cc2ccccc2)C(=O)N[C@@H](CCCNC(=N)N)C(=O)N[C@@H](Cc2cnc[nH]2)C(=O)N1)C(=O)O	

The next lines start with the compound.

SMILES	Emax (Melanocortin receptor 5 [1])	EC50 (Melanocortin receptor 4 [2])	EC50 (Melanocortin receptor 4 [3])	Emax (Melanocortin receptor 3 [4])	EC50 (Melanocortin receptor 5 [5])	EC50 (Melanocortin receptor 3 [6])	Emax (Melanocortin receptor 4 [7])	Emax (Melanocortin receptor 4 [8])	Emax (Melanocortin receptor 5 [9])	Emax (Melanocortin receptor 3 [10])	Ratio EC50 (Homo sapiens)
CSCC[C@H](NC(=O)[C@@H]1Cc2cn(nn2)C[C@H](NC(=O)[C@@H](N)CCCCN)C(=O)N[C@@H](Cc2cnc[nH]2)C(=O)N[C@H](Cc2ccccc2)C(=O)N[C@@H](CCCNC(=N)N)C(=O)N[C@@H](Cc2c[nH]c3ccccc23)C(=O)N1)C(=O)O	120%	1.8 nM	9.2 nM	105%	299 nM	123 nM					70
CSCC[C@H](NC(=O)[C@@H]1Cc2cn(nn2)C[C@H](NC(=O)[C@@H](N)CCCCN)C(=O)N[C@@H](Cc2cnc[nH]2)C(=O)N[C@H](Cc2ccccc2)C(=O)N[C@@H](CCCNC(=N)N)C(=O)N[C@@H](C)C(=O)N1)C(=O)O		> 3000 nM	> 3000 nM		809 to 3000 nM	1910 to 3000 nM	16%	19%	18%	17%	
CC(=O)N[C@@H](CCCNC(=N)N)C(=O)N[C@H]1CSSC[C@@H](C(N)=O)NC(=O)[C@H](Cc2c[nH]c3ccccc23)NC(=O)[C@H](CCCNC(=N)N)NC(=O)[C@@H](Cc2ccccc2)NC(=O)[C@H](Cc2c[nH]cn2)NC(=O)[C@@H](C)NC1=O					110 nM						
CSCC[C@H](NC(=O)[C@@H]1Cc2cn(nn2)C[C@H](NC(=O)[C@@H](N)CCCNC(=N)N)C(=O)N[C@@H](Cc2cnc[nH]2)C(=O)N[C@H](Cc2ccccc2)C(=O)N[C@@H](CCCNC(=N)N)C(=O)N[C@@H](Cc2c[nH]c3ccccc23)C(=O)N1)C(=O)O	85%	11.4 nM	43.3 nM	102%	752 nM	291 nM					
CSCC[C@H](NC(=O)[C@@H]1Cc2cn(nn2)C[C@H](NC(=O)[C@@H](N)CCCCN)C(=O)N[C@@H](Cc2cnc[nH]2)C(=O)N[C@@H](Cc2ccccc2)C(=O)N[C@@H](CCCNC(=N)N)C(=O)N[C@@H](Cc2c[nH]c3ccccc23)C(=O)N1)C(=O)O		678 nM	792 nM		> 3000 nM	> 3000 nM			1%	32%	
CC[C@@H](C)[C@H]1NC(=O)[C@H](Cc2cnc[nH]2)NC(=O)[C@@H](NC(=O)[C@@H](N)CCCCN)Cn2cc(nn2)C[C@@H](C(=O)N[C@@H](CCSC)C(=O)O)NC(=O)[C@H](Cc2c[nH]c3ccccc23)NC(=O)[C@H](CCCNC(=N)N)NC1=O		> 3000 nM	> 3000 nM		> 3000 nM	> 3000 nM	13%	42%	0%	0%	
CSCC[C@H](NC(=O)[C@@H]1Cc2cn(nn2)C[C@H](NC(=O)[C@@H](N)CCCCN)C(=O)N[C@@H](C)C(=O)N[C@H](Cc2ccccc2)C(=O)N[C@@H](CCCNC(=N)N)C(=O)N[C@@H](Cc2c[nH]c3ccccc23)C(=O)N1)C(=O)O	130%	2.8 nM	28.8 nM	104%	375 nM	633 nM					
CSCC[C@H](NC(=O)[C@@H]1Cc2cn(nn2)CCC[C@H](N)C(=O)N[C@@H](Cc2cnc[nH]2)C(=O)N[C@H](Cc2ccccc2)C(=O)N[C@@H](CCCNC(=N)N)C(=O)N[C@@H](Cc2c[nH]c3ccccc23)C(=O)N1)C(=O)O		185 nM	720 nM		> 3000 nM	> 3000 nM			3%	16%	
CSCC[C@H](NC(=O)[C@@H]1Cc2cn(nn2)C[C@H](NC(=O)[C@@H](N)CCCCN)C(=O)N[C@@H](Cc2cnc[nH]2)C(=O)N[C@H](Cc2ccccc2)C(=O)N[C@@H](CCCNC(=N)N)C(=O)N[C@@H](Cc2csc3ccccc23)C(=O)N1)C(=O)O		7.6 nM	63.7 nM	96%	> 3000 nM	821 nM			59%		
CSCC[C@H](NC(=O)[C@@H]1Cc2cn(nn2)[C@@H](CCCNC(=N)N)C(=O)N[C@@H](Cc2cnc[nH]2)C(=O)N[C@H](Cc2ccccc2)C(=O)N[C@@H](CCCNC(=N)N)C(=O)N[C@@H](Cc2c[nH]c3ccccc23)C(=O)N1)C(=O)O	106%	3.2 nM	9.6 nM	112%	916 nM	160 nM					
CSCC[C@H](NC(=O)[C@@H]1Cc2cn(nn2)C[C@H](NC(=O)[C@@H](N)CCCCN)C(=O)N[C@@H](Cc2cnc[nH]2)C(=O)N[C@H](C)C(=O)N[C@@H](CCCNC(=N)N)C(=O)N[C@@H](Cc2c[nH]c3ccccc23)C(=O)N1)C(=O)O		112 nM	943 nM		> 3000 nM	> 3000 nM			8%	33%	
